Reference: article PMC4777260 (Pharmacology Research & Perspectives, 2016)

Experiments:
[1] = Fraction unbound in plasma by equilibrium dialysis, rat; format: in vitro ADME
Procedure, shortened: (§1)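 Plasma fraction unbound was determined by equilibrium dialysis in triplicate. Its standard error fed simulations of clinically relevant concentration ranges.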

[2] = system: rat cuticle bleeding time (CBT); experiment: Rat cuticle bleeding time; format: in vivo
Procedure, shortened: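 Same anaesthetised, IV bolus-plus-infusion rats as the shunt study. Five minutes after shunt placement, two hind-paw toe cuticles were cut at the quick. The paw was immersed in 37° lactated Ringer's, and time to bleeding cessation was recorded (10 min maximum). A linear model of CBT versus plasma concentration treated 600 s values as right-censored. Median and 5th/95th percentiles were simulated from parameter standard errors.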

[3] = Fraction unbound in plasma by equilibrium dialysis, human; format: in vitro ADME
Procedure, shortened: as §1

Rat pharmacokinetics = conditions: in vivo
PT = experiment: Ex vivo prothrombin time; format: in vivo, rat; conditions: plasma collected post-AVS, small molecule study
Procedure, shortened: (§2)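 Rats received a steady-state IV bolus-plus-infusion. A terminal blood sample was taken after the shunt and bleeding procedures into sodium citrate (11 mmol/L final). It was centrifuged at 2500g, 4°C, 15 min. One platelet-poor plasma aliquot was used for clotting times and the other for plasma drug concentration.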

fXa [4] = experiment: Calculated fXa enzyme occupancy; conditions: rat AVS
rat fIXa = rat fIXa (Rattus norvegicus, UniProt P16296); experiment: fIXa inhibition constant; format: biochemical
[5] = system: fIIa formation (thrombin generation); experiment: Ex vivo thrombin generation assay; format: in vivo, rat; conditions: TF 1, 5, 20 pmol/L trigger
fXa [6] = experiment: Calculated fXa enzyme occupancy; set-up: species or system human; conditions: C min 107 ng/mL, 5 mg BID SPAF dose
[7] = system: rat arteriovenous shunt (AVS/thrombosis); experiment: Rat arteriovenous shunt; format: in vivo
Procedure, shortened: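 Male Sprague Dawley rats (350–400 g) were anaesthetised with thiobutabarbital. Test compound or vehicle (35% w/v hydroxypropyl-β-cyclodextrin, 10 mmol/L phosphate buffer) was given as an IV bolus plus constant infusion: five doses, n ≥ 10/group, blinded. At 15 min, a carotid–jugular shunt with silk thread ran 15 min. CW = thread weight gain. A vehicle-proportional Imax model was fitted to CW versus plasma concentration.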

fXa [8] = conditions: equal fXa occupancy human/rat
aPTT = experiment: Ex vivo activated partial thromboplastin time; format: in vivo, rat; conditions: plasma collected post-AVS, small molecule study
Procedure, shortened: as §2

Human fIXa = Human fIXa (Homo sapiens, UniProt P00740); experiment: fIXa inhibition constant; format: biochemical
Chain of Human fIXa (P00740 227-461 limits assumed): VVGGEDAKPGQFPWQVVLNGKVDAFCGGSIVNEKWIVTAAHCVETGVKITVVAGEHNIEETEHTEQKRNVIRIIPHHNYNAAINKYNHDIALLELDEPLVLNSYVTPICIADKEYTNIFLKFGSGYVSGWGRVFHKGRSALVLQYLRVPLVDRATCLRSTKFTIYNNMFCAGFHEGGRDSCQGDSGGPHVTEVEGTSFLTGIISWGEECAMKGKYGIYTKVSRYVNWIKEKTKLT
Chain of Human fIXa (P00740 47-191 partner limits assumed): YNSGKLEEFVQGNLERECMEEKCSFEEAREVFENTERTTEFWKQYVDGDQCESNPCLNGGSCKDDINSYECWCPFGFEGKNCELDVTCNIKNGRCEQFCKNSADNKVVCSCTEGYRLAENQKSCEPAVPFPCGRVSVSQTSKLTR

Chain of rat fIXa (P16296 228-462 limits assumed): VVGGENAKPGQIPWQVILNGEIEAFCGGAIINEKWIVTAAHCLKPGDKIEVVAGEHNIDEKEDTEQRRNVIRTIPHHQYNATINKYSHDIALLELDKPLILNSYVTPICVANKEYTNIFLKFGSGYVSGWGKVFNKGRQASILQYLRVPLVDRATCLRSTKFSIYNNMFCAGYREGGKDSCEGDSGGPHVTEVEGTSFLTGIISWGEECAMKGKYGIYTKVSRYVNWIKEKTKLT
Chain of rat fIXa (P16296 40-185 partner limits assumed): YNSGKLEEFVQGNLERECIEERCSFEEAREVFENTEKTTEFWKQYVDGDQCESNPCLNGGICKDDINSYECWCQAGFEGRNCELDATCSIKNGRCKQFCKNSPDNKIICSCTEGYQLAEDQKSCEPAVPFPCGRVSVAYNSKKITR

- fraction unbound [1]: 0.019
- animals that reached the limit of the CBT assay (600 sec) ([2]; higher doses): 17
- Slope (slope of the drug effect on bleeding time) ([2]; linear PK/PD model of CBT vs rat plasma concentration): 29.6
- effect on CBT vs vehicle (in words) ([2]; two effective doses A4, A5): significant prolongation of the CBT
- fraction unbound [3]: 0.093 ± 0.013
- clearance (Rat pharmacokinetics): 12 mL/min/kg
- half-life (Rat pharmacokinetics): 51.6 min
- Ki (rat fIXa): > 30 µM
- calculated EO achieved at median C min (fXa [6]): 99.2%
- predicted rat equivalent of C avg (fXa [8]): 24 µM
- Ki (Human fIXa): > 30 µM
Compound: COc1ccc(-n2nc(C(N)=O)c3c2C(=O)N(c2ccc(N4CCCCC4=O)cc2)CC3)cc1 [Apixaban]
- effect on PT (in words) (PT): concentration‐dependent increase
- fXa EO required to ensure CW <50 mg in all animals (fXa [4]): > 99%
- activity in TGA (in words) [5]: activity was constant across the TF concentration tested
- target CW corresponding to the apixaban clinical C min ([7]; PK/PD model simulation at rat equivalent of clinical C min): 16 (12–24) mg
- CW reduction vs vehicle (in words) ([7]; two highest doses A4 (3/3.75 mg/kg), A5 (8/10.2 mg/kg)): significant CW reduction
- I max (maximal inhibition of CW) ([7]; vehicle-proportional Imax PK/PD model of CW vs rat plasma concentration): 0.946
- effect on aPTT (in words) (aPTT): concentration‐dependent increase
